Blank lines part the entries; values can stand above or below the compound they belong to. Calls of active or inactive are those of the source.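 The calls were made as follows: active = a clear dose-dependent calcium response in rat M1 cells, with a fitted half-maximal potency; inactive = the rest.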
Target: Muscarinic acetylcholine receptor M1 (Rattus norvegicus) (UniProt P08482)
Assay: rat M1 positive allosteric modulation, dose response, counter-screen for M4 PAM project, CHO cells, calcium fluorescence (AID 588749)
Settings: Fluo-4 calcium fluorescence
Procedure, shortened: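 material = rat M1 CHO cells | reagent = ACh at EC20 then EC80 | incubation = 144 s compound pre-incubation, 37 °C | technique = Fluo-4 calcium fluorescence | read-out = % max ACh response and EC50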

Chain of Muscarinic acetylcholine receptor M1 (Rattus norvegicus) (P08482 whole entry, looked up): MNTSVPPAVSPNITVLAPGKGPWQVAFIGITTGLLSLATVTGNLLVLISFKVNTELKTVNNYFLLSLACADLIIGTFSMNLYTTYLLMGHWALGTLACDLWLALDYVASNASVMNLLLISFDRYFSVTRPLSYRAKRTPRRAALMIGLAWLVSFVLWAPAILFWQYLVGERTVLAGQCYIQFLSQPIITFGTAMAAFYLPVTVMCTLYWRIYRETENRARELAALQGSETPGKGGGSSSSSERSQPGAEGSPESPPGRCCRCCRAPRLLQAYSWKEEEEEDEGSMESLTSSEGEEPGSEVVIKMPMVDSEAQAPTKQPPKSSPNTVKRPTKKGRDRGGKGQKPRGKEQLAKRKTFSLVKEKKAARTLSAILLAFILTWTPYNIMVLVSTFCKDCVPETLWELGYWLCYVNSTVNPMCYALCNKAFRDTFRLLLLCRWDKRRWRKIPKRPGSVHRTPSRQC

SMILES: Cc1nc2sc(C(=O)NCc3ccncn3)c(N)c2c(C)c1Cl
- percent of ACh max response (at 30 µM (top of the series)): inactive

SMILES: Cc1nc2sc(C(=O)NCc3ccc4c(c3)OCO4)c(N)c2c(C)c1Cl
- percent of ACh max response (at 36.8 µM (top of the series)): inactive

SMILES: Cc1nc2sc(C(=O)NCCc3ccncc3)c(N)c2c(C)c1Cl
- percent of ACh max response (at 30 µM (top of the series)): inactive

SMILES: Cc1nc2sc(C(=O)NCc3nccs3)c(N)c2c(C)c1Cl
- percent of ACh max response (at 30 µM (top of the series)): inactive

SMILES: Cc1nc2sc(C(=O)NC3CC3)c(N)c2c(C)c1Cl
- EC50: 943 nM

Results, then the compound that gave them:

- percent of ACh max response (at 45.3 µM (top of the series)): inactive
SMILES: Cc1nc2sc(C(=O)NCc3ccncc3)c(N)c2c(C)c1Cl

- percent of ACh max response (at 30 µM (top of the series)): inactive
SMILES: Cc1nc2sc(C(=O)NCc3cccc(F)c3F)c(N)c2c(C)c1Cl

- percent of ACh max response (at 37.4 µM (top of the series)): inactive
SMILES: Cc1nc2sc(C(=O)NCc3ccccc3)c(N)c2c(C)c1Cl

- percent of ACh max response (at 45.3 µM (top of the series)): inactive
SMILES: Cc1nc2sc(C(=O)NCc3cccnc3)c(N)c2c(C)c1Cl
